Data from ChEMBL document CHEMBL1129055, “Synthesis, in vitro antiviral evaluation, and stability studies of bis(S-acyl-2-thioethyl) ester derivatives of 9-[2-(phosphonomethoxy)ethyl]adenine (PMEA) as potential PMEA prodrugs with improved oral bioavailability” (J Med Chem, 1996).

Experiments:
[1] = Half-life in RPMI1640 medium.; type: ADME
[2] = Half-life in culture medium.; type: ADME
[3] = Partition coefficient (logP); type: physicochemical; settings: octanol/water
Summary of the method: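 Octanol/water partition coefficient (logP) determined by HPLC using a microscale method adapted from earlier work on nucleoside analogues.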

CEM-SS [4] = assay: (§1) Compound was tested for antiviral activity against the CEM-SS cell lines infected with HIV-1.; type: functional, cell-based; settings: Homo sapiens
Summary of the method: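 CEM-SS cells infected with 100 TCID50 HIV-LAI for 30 min, unbound virus removed by two washes, then cultured 5 days with graded compound concentrations. Virus production quantified as reverse transcriptase activity in culture supernatant. EC50 derived from median effect plot of dose-effect data.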

CEM-SS [5] = assay: as §1; type: functional; settings: Homo sapiens
MRC5 [6] = assay: Compound was tested for antiviral activity against the MRC-5 cells infected with HSV-2.; type: functional, cell-based; settings: Homo sapiens
Summary of the method: (§2)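 Confluent cells in MEM with 5% FBS infected with 100 CCID50 virus (HSV-1 strain F or HSV-2 strain G) for 1 h at 37 °C, then exposed to compound from 1 mM to 1 uM. Cytopathic effect scored daily. EC50 is the concentration that reduces CPE by 50% once CPE is complete in untreated infected controls.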

MT4 [7] = assay: (§3) Compound was tested for antiviral activity against the MT-4 cell lines infected with HIV-1.; type: functional, cell-based; settings: Homo sapiens
Summary of the method: (§4)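 MT-4 cells infected with 50 TCID50 HIV-1 IIIB for 30 min, washed twice, then cultured 5 days with graded compound concentrations. Protection from virus-induced cytopathogenicity read by MTT reduction to formazan. EC50 taken from median effect plot of dose-effect data.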

MT4 [8] = assay: as §3; type: functional; settings: Homo sapiens; summary of the method: as §4
MRC5 [9] = assay: (§5) Compound was tested for antiviral activity against the MRC-5 cells infected with HSV-1.; type: functional; settings: Homo sapiens; summary of the method: as §2
MRC5 [10] = assay: as §5; type: functional, cell-based; settings: Homo sapiens; summary of the method: as §2
Vero [11] = assay: (§6) Compound was tested for antiviral activity against the Vero cells infected with HSV-1.; type: functional, cell-based; settings: Chlorocebus sabaeus; summary of the method: as §2
Vero [12] = assay: as §6; type: functional; settings: Chlorocebus sabaeus
Vero [13] = assay: Compound was tested for antiviral activity against the Vero cells infected with HSV-2; type: functional, cell-based; settings: Chlorocebus sabaeus; summary of the method: as §2
[14] = Percent decomposition in water at specified pH 7.2; settings: buffer

SMILES | half-life [1] [h] | half-life [2] [h] | logP ([3]; read-out: logP) | EC50 (CEM-SS [4]) [µM] | CC50 (CEM-SS [5]) [µM] | EC50 (MRC5 [6]) [µM] | EC50 (MT4 [7]) [µM] | CC50 (MT4 [8]) [µM] | CC50 (MRC5 [9]) [µM] | EC50 (MRC5 [10]) [µM] | EC50 (Vero [11]) [µM] | CC50 (Vero [12]) [µM] | EC50 (Vero [13]) [µM] | percent decomposition [14] [%] | logP [3]
CC(=O)SCCOP(=O)(COCCn1cnc2c(N)ncnc21)OCCSC(C)=O | > 24 | 3.7 | 0.32 | 0.1 | 23 | 8.9 | 1.1 | 7.6 | 148 | 12.6 | 14.2 | 126 | 10.2 | 4 | 
CC(C)(C)C(=O)SCCOP(=O)(COCCn1cnc2c(N)ncnc21)OCCSC(=O)C(C)(C)C |  | 81.6 | 3.41 | 0.03 | 5.8 | 0.97 | 0.65 | 15 | 48.5 | 1.43 | 1.07 | 36.8 | 1.12 | 3 | 
Nc1ncnc2c1ncn2CCOCP(=O)(O)OCCSC(=O)c1ccccc1 |  | 64.8 |  |  |  |  |  |  |  |  |  |  |  |  | 
CC(C)C(=O)SCCOP(=O)(O)COCCn1cnc2c(N)ncnc21 |  | 28.8 |  |  |  |  |  |  |  |  |  |  |  |  | 
Nc1ncnc2c1ncn2CCOCP(=O)(OCCSSCCO)OCCSSCCO | > 24 | 38.4 | 0.21 | 2 | 67 | 26.5 | 6.9 | 50 | > 100 | 32.3 | 22.3 | > 100 | 27.4 | 13.9 | 
CC(C)(C)C(=O)OCOP(=O)(COCCn1cnc2c(N)ncnc21)OCOC(=O)C(C)(C)C [ADEFOVIR DIPIVOXIL] | 5 | 5 | 2.48 | 0.04 | 4.4 | 0.91 | 0.08 | 0.74 | 15.7 | 1.23 | 0.87 | 22.6 | 1.15 | 32.7 | 
Nc1ncnc2c1ncn2CCOCP(=O)(O)O [ADEFOVIR] |  |  |  | 0.42 | > 10 | 33.5 | > 10 | > 10 | > 100 | 29.7 | 38.5 | > 100 | 32.7 |  | -4.11
CC(C)(C)C(=O)SCCOP(=O)(O)COCCn1cnc2c(N)ncnc21 |  | 230 |  |  |  |  |  |  |  |  |  |  |  |  | 
Nc1ncnc2c1ncn2CCOCP(=O)(OCCSC(=O)c1ccccc1)OCCSC(=O)c1ccccc1 |  | 25.7 | 3.93 | 0.05 | 3.9 | 4.75 | 0.41 | 2.4 | 18.7 | 3.48 | 2.56 | 12.7 | 2.89 | 1.7 | 
CC(C)C(=O)SCCOP(=O)(COCCn1cnc2c(N)ncnc21)OCCSC(=O)C(C)C |  | 8.3 | 2.31 | 0.09 | 13 | 1.2 | 0.51 | 3.8 | 30.2 | 1.69 | 1.35 | 23 | 1.14 | 1.6 | 
CC(=O)SCCOP(=O)(O)COCCn1cnc2c(N)ncnc21 |  | 19.2 |  |  |  |  |  |  |  |  |  |  |  |  | 
